Fewer inactive variants are shown than the library holds.
B1: tRNA (parent)
chain: GUUCCGUUGGCGUAAUGGUAACGCGUCUCCCUCCUAAGGAGAAGACUGCGGGUUCGAGUCCCGUACGGAACG

Variants of: B1
Test: yeast fitness relative to wild type (ratio to wild type); higher = fitter; tRNA-Arg(CCU), competitive growth, 37 C, YPD
Summary of the method: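 Genotype frequency changes were the basis for Darwinian fitness relative to wild type. The frequencies came from 100-nucleotide paired-end sequencing of gene amplicons from the start population and each end population of pooled yeast strains with tRNA-Arg(CCU) gene variants at the native locus. Competition ran in YPD at 37°C for 24 hours in six replicates, genotypes needed ≥ 100 starting reads, and estimates < 0.5 were set to 0.5.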

| Variant | yeast fitness |
| --- | --- |
| U13A C27G A40G G41C | 0.741 |
| A21G G38A | 0.881 |
| C5A C11A G17C A43U U59A | ≤ 0.5 |
| U13C A21G U35A C55U A65G | ≤ 0.5 |
| C24U C31G C34G A43U G68C A69G | ≤ 0.5 |
| G6A C11A A40G G56C C61G A70U | ≤ 0.5 |
| U2A U16A | 0.989 |
| C4G U7G U13G A20U C31A C34G A42C | ≤ 0.5 |
| G6C C22U A65G C66G G68C | ≤ 0.5 |
| C5A G23A | 0.753 |
| U7C C34G A45G C60U A69U | ≤ 0.5 |
| C22G C31G C55U C61G C62G | ≤ 0.5 |
| C4U G9A C24G A37C G41A A57U | ≤ 0.5 |
| U2A G18A C22A C24G A43G C49G | 0.634 |
| U3A C4U C11U G48C | 0.532 |
| U13G A36C | 0.52 |
| C22U C30G G52A | 0.514 |
| A45C C46A | 0.991 |
| A15G C29G C46U | 0.52 |
| U8C U16C A20U C30U G39C A45G A69C | ≤ 0.5 |
| A15U C46U U54C | 0.684 |
| U19A A36G C46A | 0.69 |
| A21C C29G U59C | ≤ 0.5 |
| C5U G51A | 0.798 |

| Variant | yeast fitness |
| --- | --- |
| G6C G10C A40G A42U | ≤ 0.5 |
| U2G U28A U32C C49G G52A | ≤ 0.5 |
| A43U G50A | 0.796 |
| U47G U59A C66A A70C | ≤ 0.5 |
| U3A A21C | 0.768 |
| U32C C46G A57U | 0.673 |
| C11A U19C A21U A43U G58C C60A C66U | 0.531 |
| C4A C22U C33G A45C U53G A69C | 0.57 |
| C5G A21G U59A A69C A70C | ≤ 0.5 |
| G10C C34G U54C A70U | ≤ 0.5 |
| C27A C29U | 0.766 |
| C22G A43U C62U | 0.56 |
| U2A G6A C11G C49U A65U | ≤ 0.5 |
| C31G C46G C61G A69U | ≤ 0.5 |
| C22G C24U A37C G51C C55U A69C A70U | 0.554 |
| C29U A36U C66G | ≤ 0.5 |
| U19C A45C C55U | 0.518 |
| C11A G25C C29U C62A | ≤ 0.5 |
| A15C A69C | 0.672 |
| G18C U28C C30U A43G C55U | ≤ 0.5 |
| A15G U28A C34G C46A A69G | ≤ 0.5 |
| A20G C24A C29G A37U G39A | ≤ 0.5 |
| G50A A69U | 1 |
| C4G A14C G48A C49U | ≤ 0.5 |

| Variant | yeast fitness |
| --- | --- |
| U28A C61A | 0.612 |
| U3A G50C | 0.727 |
| A43U C62U G63A | 0.823 |
| C27G A43U C55G | ≤ 0.5 |
| C4U C49G A70G | 0.602 |
| G17A A20U C24U A65U | ≤ 0.5 |
| U7C G18A C31A | 0.541 |
| C11A A20U U47C | ≤ 0.5 |
| U26C C34G A70C | ≤ 0.5 |
| U2G C22U C24G A69U | 0.501 |
| U16C C22U A37U | 0.576 |
| G12A G18C A42U G58A G68A | ≤ 0.5 |
| A21G C27A A37U C46U C66U | ≤ 0.5 |
| U26C U28G C34U G38A | ≤ 0.5 |
| C31G A57G | 0.771 |
| C4G U64A | 0.707 |
| C22A C33A A37U | ≤ 0.5 |
| G10C A21C U26G C34U A40G G51A | 0.598 |
| U54C G67U | 0.798 |
| C27G G39C G52A | ≤ 0.5 |
| C5U U7A C33U A42C U64C A70G | ≤ 0.5 |
| U19C C27G A65U G68U | ≤ 0.5 |
| A14C A45G C49U | 0.549 |
| C5G G41A A42C G50C A70G | ≤ 0.5 |

| Variant | yeast fitness |
| --- | --- |
| A14G C22G U35C A57C | ≤ 0.5 |
| G38C G41C C55U G67C | ≤ 0.5 |
| U32C A40U C60U G67C A70G | ≤ 0.5 |
| A15U U47A G58A A65C | ≤ 0.5 |
| G6A U8C G17A G25A C55A | ≤ 0.5 |
| C29U C49G G58C | ≤ 0.5 |
| U13A U35A A40U G41A A42C | ≤ 0.5 |
| U7A G17C C24G C29A G48C | ≤ 0.5 |
| A37C G39C A65U | ≤ 0.5 |
| C4G G12A A43U A45C G67C | ≤ 0.5 |
| C24G C34G G48A U54A G63C | ≤ 0.5 |
| A21U A42C | 0.741 |
| C11A U19C U26C A40U G44C C46U U64G | 0.514 |
| A20G G23A C33G A69U | ≤ 0.5 |
| C11G A15G C22A U26A A40U C49U | ≤ 0.5 |
| U19C G25A G48C C62A | ≤ 0.5 |
| C4U C22G G50C | 0.533 |
| U26G U35A | 0.589 |
| U2C C49G G58A | ≤ 0.5 |
| U2C U28C C55A | ≤ 0.5 |
| U13C G23C | 0.511 |
| G12A C29A C31G C60A | ≤ 0.5 |
| C22G C27G A45U A57G A70G | 0.595 |
| C5U G10C G39C G51A | ≤ 0.5 |

| Variant | yeast fitness |
| --- | --- |
| G9A U19C G23C U59A G68C | ≤ 0.5 |
| C11A C24G C34G A36G | ≤ 0.5 |
| U13A A45C C60A | ≤ 0.5 |
| C46U C49U C66U | 0.806 |
| C5A U8G A37U G51A G52C A57G U59C | 0.52 |
| A20C C29U C34A C46A G50A A57U C66U | ≤ 0.5 |
| C4A G23C | 0.77 |
| C29U U35C A37C A65G C66A | ≤ 0.5 |
| U2A C4A G6A C29G A57G | ≤ 0.5 |
| G18C C60G A65G | 0.544 |
| C24A C27U C61A | ≤ 0.5 |
| G25C C33A | 0.758 |
| C5G A15G U28C C30U A69U | ≤ 0.5 |
| A15G C55U U59C A65C | ≤ 0.5 |
| C5G G9C U28C C55U | ≤ 0.5 |
| C29G U32G G38A G48C G67U A69C | ≤ 0.5 |
| A15U C61G | 0.582 |
| A42U U53G A70U | ≤ 0.5 |
| C5G G44C C49G A69U | ≤ 0.5 |
| A36G C66U | 0.949 |
| G25C A45G | 0.869 |
| U16G C29G C33U G39A C49U | ≤ 0.5 |
| A20C G48C A57G | 0.545 |
| U35C G48A C55U A70G | 0.56 |

| Variant | yeast fitness |
| --- | --- |
| A15C G50C | 0.672 |
| G17A C24A U35A | ≤ 0.5 |
| C5G G18C G56C | ≤ 0.5 |
| C30G U64C | 0.626 |
| U2G G48A G58C | 0.895 |
| C5A C29U A36U C66U G67A | ≤ 0.5 |
| U32A U59C A69C | ≤ 0.5 |
| C27U C33G C34U C61U G67A G68C | ≤ 0.5 |
| C34A U47C G51A A69U | ≤ 0.5 |
| C31A G44A A57C G68C | 0.753 |
| A20U A45G C46U | 0.836 |
| C22G C34A A40C A45U | 0.665 |
| G9C C31G U32G | ≤ 0.5 |
| G10A A57U U59A A65C | 0.561 |
| A21U C27G C31A C46A G56C | ≤ 0.5 |
| U8C A20C G38A U53A | ≤ 0.5 |
| C11G C22A C31A A40G | ≤ 0.5 |
| A36C C61U A65U | ≤ 0.5 |
| C31A C34A A37C | 0.6 |
| U3C U13A C31U G41A A70C | 0.639 |
| U8C U47C | 0.913 |
| C5A A36G C46A | 0.562 |
| C4G U8G C27G G48C | ≤ 0.5 |
| U3C C11A C31A | 0.556 |

| Variant | yeast fitness |
| --- | --- |
| C29G C30G U32C A36U C60U C61U | 0.566 |
| U3A A21G G23C A36U C60A | ≤ 0.5 |
| C11U C27U | 0.906 |
| C4A C24U C29U U32C U54C | ≤ 0.5 |
| C4U G6C A14U C24G G58C | 0.531 |
| U2C C4A C29G | 0.704 |
| A21U C22U C30G C55A | ≤ 0.5 |
| U19G A37G C66U A69U | 0.691 |
| C34U A40U | 0.632 |
| C11U C33U G68C | 0.527 |
| C31G U35A A65U | 0.622 |
| U32C G38C | 0.742 |
| C11U G52C C66U | ≤ 0.5 |
| C5U C31U G48C | 0.682 |
| G6C G10A A14C U16A C27U C33U | ≤ 0.5 |
| C5U C33U A69C | 0.556 |
| A42G C55A | 0.607 |
| A20G A36C G56C C61U | ≤ 0.5 |
| G6A U8G A36G | ≤ 0.5 |
| C4G U28C | 0.77 |
| A36C G44A A70C | ≤ 0.5 |
| C4U U32A G52C C55U C66U | ≤ 0.5 |
| U13C A70U | 0.945 |

— the RNAGym collection of RNA variant scans (doi:10.1126/science.aae0568)
